Results collected from several papers.
Target: Serine/threonine-protein kinase Nek7 (NEK7, Homo sapiens, UniProt Q8TDX7)

c1cncc(-c2cccc(Nc3nccc(NC4CCCCC4)n3)c2)c1 — remaining binding (binding; competition with immobilised ligand; 10 µM): 79%
CS(=O)(=O)N1CCCC(NC(=O)[C@H](CCC2CCCCC2)NC(=O)c2ccc(CNc3ncnc4c3nnn4-c3ccccc3)cc2)C1 (stereo partly drawn) — remaining binding (cell-free assay; competition with immobilised ligand; 0.1 µM): 88%
O=C(c1ccc(Nc2nccc(-c3cc4ccccc4s3)n2)cc1)N1CCC(N2CCCC2)CC1 — remaining binding (binding; competition with immobilised ligand; 1 µM): 79%
CN(C)c1nccc(-c2cnc3ncccn23)n1 — remaining binding (binding; 1 µM): 90%
O=C(NCCCN1CCOCC1)c1ccc(Nc2ncc(Cl)c(-c3ccc(Cl)s3)n2)cc1 — remaining binding (binding; competition with immobilised ligand; 1 µM): 1.2%
CC(C)CC(=O)N1CCc2nc(-c3ccc(Br)cc3)nc(N(C)Cc3ccccc3)c2C1 — remaining binding (cell-free assay; competition with immobilised ligand; 0.1 µM): 100%
COc1ncc2cc3ccccc3nc2c1C#N — remaining binding (cell-free assay; competition with immobilised ligand; 5 µM): 100%
c1cnn2ncc(-c3ccnc(N4CCC45COC5)n3)c2c1 — remaining binding (binding; 1 µM): 86%
COc1cccc(CNC(=O)c2nc3scc(COCc4ccc(C(=O)O)cc4)c3c(=O)[nH]2)c1 — remaining binding (cell-free assay; competition with immobilised ligand; 1 µM): 100%
COc1cnc(Nc2cccc(S(N)(=O)=O)c2)nc1N1CCN(c2ccccc2)C(=O)C1 — remaining binding (binding; competition with immobilised ligand; 1 µM): 91%
CCC(=O)N[C@H]1CC[C@@H](C(=O)N(C)c2ccc(-c3nc4ccccc4o3)cc2)C1 — remaining binding (cell-free assay; competition with immobilised ligand; 1 µM): 98%
COc1cnc(Nc2cccc(S(N)(=O)=O)c2)nc1N1CCN(c2ccccc2)CC1 — remaining binding (binding; competition with immobilised ligand; 1 µM): 74%
COc1cc(Nc2nccc(-c3cnn4nc(OC)ccc34)n2)cc(C(F)(F)F)c1 — remaining binding (binding; competition with immobilised ligand; 1 µM): 40%
COc1ccnn2ncc(-c3ccnc(N(C)C)n3)c12 — remaining binding (binding; 1 µM): 100%
O=C(NCCCN1CCOCC1)c1ccc(Nc2nccc(-c3cc4ccccc4s3)n2)cc1 — remaining binding (binding; competition with immobilised ligand; 1 µM): 52%
CCN1CCN(Cc2ccc(C(=O)Nc3ccc(C)c(Oc4ccc5c(c4)CC(=O)N5)c3)cc2C(F)(F)F)CC1 — remaining binding (binding; competition with immobilised ligand; 1 µM): 100%
CN(C)c1nccc(-c2cnn3ncccc23)n1 — remaining binding (binding; 1 µM): 92%
CC(=O)N1CCC(c2ccc(C(=O)NC3=NCCN3)cc2C(F)(F)F)CC1 — remaining binding (cell-free assay; competition with immobilised ligand; 1 µM): 100%
C[C@@H]1CCN(c2nccc(-c3cnn4ncccc34)n2)C1 — remaining binding (binding; 1 µM): 89%
COc1cc(-c2cn(C3CCc4ccccc4N(CC(F)(F)F)C3=O)nn2)ccc1-n1ccc(C)n1 (stereo not drawn) — remaining binding (cell-free assay; competition with immobilised ligand; 1 µM): 100%
CN(CCCC(F)(F)F)c1nccc(-c2cnn3ncccc23)n1 — remaining binding (binding; 1 µM): 100%
O=C(NCCCC1CCCCC1)c1ccc(CNC(=O)c2cnn(-c3ccccc3)c2C(F)(F)F)cc1 — remaining binding (cell-free assay; competition with immobilised ligand; 0.1 µM): 97%
N[C@H]1CCN(c2nccc(-c3cnn4ncccc34)n2)C1 — remaining binding (binding; 1 µM): 100%
O=C(Nc1c[nH]nc1C(=O)NC1CCNCC1)c1cc(F)cc(F)c1 — remaining binding (binding; competition with immobilised ligand; 1 µM): 100%
